# Activity calls are given as the source filed them.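 The calls were made as follows, unless noted: active = viability at or below 30% in both replicate assays; inconclusive = viability at or below 30% in just one of the two assays; inactive = the rest.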
# Assays:
# [1] = SK-BR-3 cell growth inhibitors, pilot screen, 24 h, human (AID 572;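 active = viability at or below 10% of carrier control in both of two separate runs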;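 also: compound exposure lasted between 18 and 24 h rather than exactly 24 h; 100% = carrier-treated control wells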); conditions: SK-BR-3 viability, CellTiter-Glo luminescence, at 10 µM, stronger effect = lower value
# [2] = HUVEC growth inhibition – cell-based, human, primary screen (AID 575); conditions: HUVEC proliferation, CellTiter-Glo luminescence, 72 h; at 10 µM; stronger effect = lower value;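 also: 100% = median of untreated cell wells with 0.1% DMSO on each plate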
# Summary of the method: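 Assay system: primary human umbilical vein endothelial cells / Buffer or medium: endothelial basal medium with 2% FBS plus growth supplements / Compound dosing: one dose, 10 µM final, 0.1% DMSO / Timing: 72 h treatment at 37 °C / Signal: CTG luminescence / Benchmarks: 32 DMSO-only cell-control wells (high), 32 MePR drug-control wells (low) per plate / Plate: collagen-coated 384-well format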
# [3] = growth inhibitors of H69AR lung tumor, primary screen, human, duplicate replicates (AID 580;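 active = viability at or under a set limit in both replicates, limit being median viability minus 3 SD, cut at about 48% in these data, passing the limit was not always enough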;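 also: 100% = mean luminescence of untreated wells and 0% = no signal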); conditions: H69AR lung tumor cells viability, ATP luminescence, 72 h; at 10 µM; stronger effect = lower value
# [4] = reversal of MRP1-mediated doxorubicin resistance, pilot screen, H69AR cells, doxorubicin co-treatment (AID 601;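 active = viability loss from added drug above about 55%, and viability with drug at most 40%, in both replicates, limit read from the data, passing the limit was not always enough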); conditions: CellTiter-Glo, 72 h, at 10 µM; for differential viability (reversal): stronger effect = higher value
# [5] = 384-well plate pilot, post-Golgi transport modulator project, inhibition of yeast transport mutant growth (AID 636; in the data active = inhibition above about 31%); conditions: absorbance 615 nm, about 18 h, stronger effect = higher value
# [6] = growth suppression of yeast trafficking mutant, preliminary HTS, modulators of trafficking downstream of Golgi apparatus project, 1536-format plate, OD 615 nm (AID 637; in the data active = inhibition above about 30%); conditions: yeast transport mutant growth, absorbance 615 nm, 18 h; stronger effect = higher value
# [7] = H69AR cells + 2 uM doxorubicin, measured here: viability with 2 uM doxorubicin, stronger effect = lower value
# [8] = H69AR cells, compound alone cytotoxicity
SMILES,viability [1],viability [2],viability [3],differential viability (reversal) ([4]; H69AR cells + 2 uM doxorubicin),"viability [4, 7] [%]","viability [4, 8] [%]",inhibition [5],inhibition [6]
COC(=O)CC(C(=O)Nc1cc(C(=O)OC)cc(C(=O)OC)c1)N1CCN(C)CC1 (stereo unspecified),132% (inactive),99.5% (inactive),95.6% (inactive),5.77% (inactive),89.8,95.6,-5.62% (inactive),-7.9% (inactive)
COCCNC(=O)NC(=O)COC(=O)Cc1ccc2c(c1)OCCO2,81% (inactive),111% (inactive),99.2% (inactive),6.6% (inactive),92.6,99.2,-2.88% (inactive),3.82% (inactive)
CN(C)c1nc(Oc2ccc(N)cc2)nc(N(C)C)n1,97% (inactive),86.2% (inactive),90.1% (inactive),-6.47% (inactive),96.6,90.1,-7.73% (inactive),-2% (inactive)
CS(=O)(=O)N(Cc1ccccc1)c1ccc(C(=O)N2CCOCC2)cc1,95% (inactive),105% (inactive),97.7% (inactive),6.74% (inactive),91,97.7,-2.86% (inactive),-5.57% (inactive)
CC(=O)Nc1ccc(Cc2ccncc2)cc1,105% (inactive),90.2% (inactive),96.1% (inactive),8.84% (inactive),87.3,96.1,-4.8% (inactive),-4.36% (inactive)
COC(=O)c1c(NC(=O)CCc2ccc(C)o2)sc(C)c1C,112% (inactive),90.5% (inactive),81.7% (inactive),1.81% (inactive),79.9,81.7,-2.4% (inactive),1.27% (inactive)
O=C(CCNS(=O)(=O)c1ccc(Br)s1)N1CCCCC1,90% (inactive),107% (inactive),94.2% (inactive),7.65% (inactive),86.5,94.2,-6.03% (inactive),-4.19% (inactive)
O=C(CN1C(=O)c2ccccc2S1(=O)=O)Nc1ccc(S(=O)(=O)N2CCCCCC2)cc1,110% (inactive),81.4% (inactive),103% (inactive),14.2% (inactive),89.3,103,5.48% (inactive),-1.45% (inactive)
COc1ccccc1N1CCN(C(=O)CSc2nc3ncnc(N)c3[nH]2)CC1,110% (inactive),96.6% (inactive),92.8% (inactive),3.56% (inactive),89.3,92.8,-4.29% (inactive),-1.31% (inactive)
Clc1cccc(Cl)c1COc1ccncc1,88% (inactive),91.5% (inactive),97.2% (inactive),2.84% (inactive),94.3,97.2,0.82% (inactive),27.4% (inactive)
CN(C(=O)Cn1c(=O)n(CCCCC(=O)NC2CCCC2)c(=O)c2ccccc21)C1CCCCC1,106% (inactive),63.2% (inactive),93% (inactive),12.2% (inactive),80.9,93,-2.73% (inactive),5.08% (inactive)
CCOC(=O)c1oc2cc(OCC(N)=O)ccc2c(=O)c1-c1ccc(OC)c(OC)c1,65% (inactive),88.1% (inactive),99% (inactive),-2.63% (inactive),102,99,-7.67% (inactive),-0.55% (inactive)
CCOC(=O)Cn1nnc(-c2ccc(SC)cc2)n1,96% (inactive),100% (inactive),98% (inactive),5.72% (inactive),92.3,98,-8.38% (inactive),-4.36% (inactive)
CC(C)Cc1ccc(C(C)C(=O)O)cc1 (stereo unspecified),99% (inactive),84.3% (inactive),97.8% (inactive),5.44% (inactive),92.3,97.8,-1.95% (inactive),7.17% (inactive)
O=C(c1csc2ccccc12)n1cccn1,117% (inactive),89.7% (inactive),93% (inactive),6.73% (inactive),86.3,93,-12.3% (inactive),-1.29% (inactive)
CC(=O)Oc1cccc2c1C(=O)c1c(OC(C)=O)cc(C(=O)O)cc1C2=O,90% (inactive),60.2% (inactive),86.7% (inactive),0.27% (inactive),86.4,86.7,4.16% (inactive),7.17% (inactive)
COC(=O)c1cccc(NC(=O)CN2CCN(Cc3ccccc3)CC2)c1,56% (inactive),105% (inactive),90.5% (inactive),-2.89% (inactive),93.4,90.5,-5.34% (inactive),-0.36% (inactive)
CN1CCc2c(sc3c2c(=O)n(-c2ccccc2)c2nnc(SCc4ccccc4)n32)C1,77% (inactive),108% (inactive),95.8% (inactive),9.76% (inactive),86,95.8,-2.33% (inactive),1.82% (inactive)
CC(c1ccco1)N(Cc1ccco1)C(=O)Nc1ccccc1 (stereo unspecified),108% (inactive),76.3% (inactive),91.2% (inactive),23.7% (inactive),67.6,91.2,1.69% (inactive),6.72% (inactive)

SMILES,viability [1],viability [2],viability [3],differential viability (reversal) ([4]; H69AR cells + 2 uM doxorubicin),"viability [4, 7] [%]","viability [4, 8] [%]",inhibition [5],inhibition [6]
CCOCC(O)CS(=O)Cc1ccccc1 (stereo unspecified),111% (inactive),113% (inactive),98.5% (inactive),22.1% (inactive),76.4,98.5,-6.67% (inactive),-4.55% (inactive)
CCCc1ccccc1OCCNC(C)=O,103% (inactive),99.5% (inactive),102% (inactive),11.2% (inactive),90.4,102,-3.87% (inactive),0% (inactive)
CC(C)n1nnnc1SCC(=O)Nc1ccccc1N1CCOCC1,53% (inactive),98.4% (inactive),98.5% (inactive),-0.48% (inactive),99,98.5,-5.75% (inactive),2.73% (inactive)
CC(=O)c1c(C)[nH]c(C(=O)Nc2c(C)n(C)n(-c3ccccc3)c2=O)c1C,82% (inactive),101% (inactive),90.2% (inactive),7.98% (inactive),82.2,90.2,-8.63% (inactive),0% (inactive)
COc1ccc(-c2noc(CCCOc3ccccc3)n2)cc1OC,78% (inactive),103% (inactive),93.7% (inactive),-7.4% (inactive),101,93.7,-1.92% (inactive),4.91% (inactive)
CCOc1ccc(S(=O)(=O)N(C)C)cc1-c1nc2c(C(C)(C)C)nn(C)c2c(=O)[nH]1,99% (inactive),103% (inactive),78.9% (inactive),0.77% (inactive),78.1,78.9,-2.03% (inactive),-3.09% (inactive)
CC(=O)Nc1c(I)c(NC(C)=O)c(I)c(C(=O)O)c1I,89% (inactive),98.4% (inactive),103% (inactive),1.03% (inactive),102,103,-0.13% (inactive),-3% (inactive)
Cn1c(CN2CCCCC2)nc2cc(NC(=O)c3ccccc3)ccc21,54% (inactive),102% (inactive),88.5% (inactive),-5.74% (inactive),94.2,88.5,-7.53% (inactive),-3.09% (inactive)
O=C(Nc1nnc(SCC(=O)N2CCCCC2)s1)C1CCCCC1,81% (inactive),103% (inactive),101% (inactive),12.6% (inactive),88.8,101,-2.13% (inactive),0.73% (inactive)
CCOC(=O)CSc1nnc2n1C(C)(C)Cc1ccccc1-2,110% (inactive),111% (inactive),101% (inactive),-5.61% (inactive),106,101,4.32% (inactive),-0.91% (inactive)
CCOc1cc(C(=O)N(C)Cc2cc3cc(OC)ccc3[nH]c2=O)cc(OCC)c1OCC,88% (inactive),114% (inactive),95.1% (inactive),-1.01% (inactive),96.2,95.1,-4.46% (inactive),17.3% (inactive)
COc1cccc(N2C(=O)N(c3ccccc3Cl)C3CS(=O)(=O)CC32)c1 (stereo unspecified),93% (inactive),106% (inactive),98% (inactive),9.28% (inactive),88.7,98,-6.71% (inactive),3.45% (inactive)
CCOCCCNC(=O)C1CCC(CNS(=O)(=O)c2cccc3nsnc23)CC1 (stereo unspecified),102% (inactive),84.6% (inactive),88.3% (inactive),-5.31% (inactive),93.6,88.3,0% (inactive),-4.92% (inactive)
CCc1ccccc1NC(=O)CSC1=C(C#N)C(c2ccc(O)c(OC)c2)C2=C(CCCC2=O)N1 (stereo unspecified),112% (inactive),105% (inactive),47.9% (active),-30.2% (inactive),78.1,47.9,-8.08% (inactive),5.65% (inactive)
COc1ccc(OCC(=O)Nc2ccc(N3CCOCC3)c(Cl)c2)cc1,99% (inactive),96.1% (inactive),90.3% (inactive),2.16% (inactive),88.2,90.3,-4.25% (inactive),-2.1% (inactive)
COC(=O)c1ccc2c(c1)nc(C)n2CCO,104% (inactive),118% (inactive),99.4% (inactive),9.26% (inactive),90.1,99.4,-3.78% (inactive),-2% (inactive)
COc1cc(-c2nc(S(=O)(=O)c3ccc(C)cc3)c(N(C)C)o2)cc(OC)c1OC,71% (inactive),93.2% (inactive),87.9% (inactive),1.51% (inactive),86.3,87.9,-8.4% (inactive),-1.09% (inactive)
CC1=NN(c2ccccc2)C(=O)C1,96% (inactive),74.6% (inactive),94.5% (inactive),-10.1% (inactive),105,94.5,1.95% (inactive),0.67% (inactive)

# Source: PubChem BioAssay
